# Reference: PubChem BioAssay AID652000 (Sanford-Burnham Center for Chemical Genomics, 2013)
# Among all 2,400 compounds or so, fewer than 10 were called active. The list is a sample of the results. Values without a mark were called inactive.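 Rule for the calls: active = activation of at least 50%; inactive = the rest.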
# Biological target: G-protein coupled receptor 183 (Homo sapiens) (UniProt P32249)
# Test: EBI2 agonist activity of antagonist hits, confirmation, counter-screen for EBI2 antagonist project, cell-based, single concentration, agonist mode, luminescence (AID 652000)
# Conditions: EBI2-expressing cells, 60 min, at 5 µM, stronger effect = higher value, 0% vehicle, 100% 7α,25-dihydroxycholesterol control
# How it was run: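 Material: beta-arrestin reporter cell line | Probe or stimulus: Test wells without oxysterol | Compound: Single concentration, 2.5 nL of 10 mM stock | Times: Overnight seeding and 60-min compound at 37°C, 60-min detection at 25°C | Signal: Luminescence after adding detection reagent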
# Chain of G-protein coupled receptor 183 (Homo sapiens) (P32249 whole entry, looked up): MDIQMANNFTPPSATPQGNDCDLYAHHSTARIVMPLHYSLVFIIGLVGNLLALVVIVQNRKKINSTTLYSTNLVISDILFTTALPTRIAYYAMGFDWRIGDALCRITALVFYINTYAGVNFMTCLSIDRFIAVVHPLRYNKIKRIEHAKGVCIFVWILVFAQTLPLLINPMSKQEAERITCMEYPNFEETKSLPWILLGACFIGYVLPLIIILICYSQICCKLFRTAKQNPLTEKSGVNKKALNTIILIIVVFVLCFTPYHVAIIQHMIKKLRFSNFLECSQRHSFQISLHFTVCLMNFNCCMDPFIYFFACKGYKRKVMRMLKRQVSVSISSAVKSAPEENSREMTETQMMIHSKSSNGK
row,Compound,activation [%]
1,O=C(c1ccc(-n2cnnn2)cc1)N1CCN(C(c2ccccc2)c2ccccc2)CC1,1.53
2,Cc1cc(OCCOc2cccc3cccnc23)c(C)cc1Cl,1.3
3,COc1ccc(C(C(=O)NC2CCCCC2)N(C(=O)c2snc(C(N)=O)c2N)c2ccccc2OC)cc1 (stereo not drawn),1.3
4,CCCCN=C1C([N+](=O)[O-])=CC=C2C1=NC1(CCCCC1)N2O,-0.38
5,c1ccc(C(c2ccccc2)N2CCN(Cc3nnnn3C3CCCCC3)CC2)cc1,0.25
6,COc1ccc(/C=N/N=C/c2c[nH]c(=O)c(C#N)c2Nc2ccccc2)cc1,-1.52
7,COc1ccc(N(CC(=O)Nc2cc(OC)ccc2OC)S(=O)(=O)c2c(C)noc2C)cc1,1.12
8,Cc1ccc(S(=O)(=O)NCCNC(C)c2ccc(Br)cc2)cc1 (stereo not drawn),0.98
9,Cc1cccc(-n2c(O)c(C=Nc3ccccc3N)c(=O)[nH]c2=O)c1,-2.25
10,O=C(/C=C/c1cccc([N+](=O)[O-])c1)N1CCN(Cc2ccccc2)CC1,-0.29
11,O=c1[nH]c(CN2CCN(S(=O)(=O)c3ccc4c(c3)OCCO4)CC2)nc2sc3c(c12)CCCC3,-1.11
12,O=C(NCCCc1ccccc1)C1CCC(=O)N(CCc2ccc(Cl)cc2)C1 (stereo not drawn),1.57
13,COc1ccc(C(=O)/C=C/c2ccc(OC3CSC3)cc2)cc1,2.89
14,CCOC(=O)C1CCN(C(=O)COc2cc(C)c(Br)c(C)c2)CC1,2.25
15,N#Cc1ccc(C2=CC(=O)C[C@H](c3ccc(Cl)cc3)C2)cc1,1.84
16,COc1cccc(NC(=O)Cn2c3ccc(F)cc3c3nc4n(c(=O)c32)CCS4)c1,0.89
17,COc1ccc2cc(C3=CC(=O)C[C@H](c4ccc5c(c4)OCO5)C3)ccc2c1,-1.39
18,CCC(c1nnc(SCC(=O)NNC(=O)c2ccccc2)n1Cc1ccccc1)N(C)C (stereo not drawn),-1.34
19,Cc1cc(C)c2c(=O)n3c(nc2c1)C(CC(C)C)NC(=O)c1cc2ccccc2cc1-3 (stereo not drawn),0.75
20,COc1ccc(OCC(=O)N2CCN(C(=O)c3cccs3)CC2)cc1,1.48
21,CCN1CCN(C(=O)CSc2ccc(C)cc2)CC1,0.02
22,Cc1ccc(OCC(=O)N2CCN(S(=O)(=O)c3ccc(Cl)s3)CC2)cc1C,1.84
23,CCCCC(=O)N(C)c1c(CC)nc2c(OCc3ccc(Cl)cc3Cl)cccn12,-1.02
